The source made the active and inactive calls. No cut-off for these calls is given here.
What was measured:
Procathepsin L [1] = target: T1, Procathepsin L (Homo sapiens, UniProt P07711); details: 5 to 50 uM
Target sequence in this assay (P07711 114-333 limits assumed): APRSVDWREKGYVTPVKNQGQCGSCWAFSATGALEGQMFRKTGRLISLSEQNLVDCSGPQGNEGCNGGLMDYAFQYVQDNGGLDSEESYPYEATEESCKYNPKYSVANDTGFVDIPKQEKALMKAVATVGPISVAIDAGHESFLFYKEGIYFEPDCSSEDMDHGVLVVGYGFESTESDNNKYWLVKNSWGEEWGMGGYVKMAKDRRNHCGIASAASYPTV

Procathepsin L [2] = target: T1, Procathepsin L; experiment: Inhibition of human cathepsin L using Cbz-Phe-Arg-AMC as substrate by spectrofluorometer analysis
Target sequence in this assay (P07711 whole entry): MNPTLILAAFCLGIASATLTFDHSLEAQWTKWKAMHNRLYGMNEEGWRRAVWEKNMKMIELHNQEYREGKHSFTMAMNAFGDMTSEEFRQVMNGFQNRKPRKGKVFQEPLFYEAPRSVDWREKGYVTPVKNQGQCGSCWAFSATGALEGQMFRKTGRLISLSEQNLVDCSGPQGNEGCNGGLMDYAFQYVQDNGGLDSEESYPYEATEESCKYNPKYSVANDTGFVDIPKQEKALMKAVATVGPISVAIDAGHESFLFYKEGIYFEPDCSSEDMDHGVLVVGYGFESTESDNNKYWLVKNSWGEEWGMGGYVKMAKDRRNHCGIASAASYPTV

Plasmodium falciparum [3] = experiment: Inhibition of Plasmodium falciparum Falcipain 2 using Cbz-Phe-Arg-AMC as substrate at 30 uM after 15 mins by spectrofluorometer analysis
In short: (§1)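 Single-concentration screen at 100 and 30 inhibitor concentration, with an equal amount of DMSO as negative control and E-64 as positive control. AMC release from Cbz-Phe-Arg-AMC was followed fluorimetrically (ex 365, em 460 nm) as continuous increase in fluorescence. Percent inhibition is relative to DMSO. At least two independent measurements, each in duplicate.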

Plasmodium falciparum [4] = experiment: Inhibition of Plasmodium falciparum Falcipain 2 using Cbz-Phe-Arg-AMC as substrate at 100 uM after 15 mins by spectrofluorometer analysis
In short: as §1

Cathepsin B = Cathepsin B (Homo sapiens, UniProt P07858); experiment: Inhibition of human cathepsin-B using Cbz-Phe-Arg-AMC as substrate by spectrofluorometer analysis
Plasmodium falciparum [5] = experiment: Antiplasmodial activity against Plasmodium falciparum FCBR; assay type: functional, organism-based; details: FCBR/Columbia
[6] = Inhibition of Plasmodium falciparum Falcipain 2 using Cbz-Phe-Arg-AMC as substrate after 15 mins by spectrofluorometer analysis
In short: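 Continuous progress-curve assay in 50 mM sodium acetate pH 5.5 with 10 mM DTT, Cbz-Phe-Arg-AMC as substrate, inhibitors from DMSO stocks. AMC release read (ex 365, em 460 nm) for 15 min at room temperature. kobs from the fit F = A(1−exp(−kobs·t)) + B. Hyperbolic kobs vs [I] gave kinac and KI; linear plots gave k2nd = kobs/[I]. At least two independent runs, each in duplicate.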

SMILES	Ki (Procathepsin L [2]; read-out: Ki)	Ki (Cathepsin B)	further results
CC(=O)/C=C/CNC(=O)CN1C(=O)[C@@H](COC(=O)Nc2ccc(Cl)cc2C(F)(F)F)N=C(c2ccccc2)c2ccccc21			inhibition (Procathepsin L [1]): tde; Ki (Procathepsin L [2]; read-out: Ki(app)): 8.6 µM
CC(=O)/C=C/CNC(=O)CN1C(=O)[C@@H](CN2CCCCC2)N=C(c2ccccc2)c2ccccc21	> 100 µM	> 100 µM	inhibition (Plasmodium falciparum [3]): inactive; inhibition (Plasmodium falciparum [4]): 80%
CC(=O)/C=C/CNC(=O)CN1C(=O)[C@@H](COC(=O)Nc2ccc(Cl)cc2C(F)(F)F)N=C(C)c2ccccc21	82 µM		IC50 (Plasmodium falciparum [5]): > 100 µM
CC(=O)/C=C/CNC(=O)CN1C(=O)[C@@H](CNCC(C)C)N=C(c2ccccc2)c2ccccc21	> 140 µM	> 100 µM	Ki [6]: > 100 µM
CC(=O)/C=C/CNC(=O)CN1C(=O)[C@@H](CN2CCOCC2)N=C(c2ccccc2)c2ccccc21		> 100 µM	

Source: ChEMBL document CHEMBL1949554, “Peptidomimetics containing a vinyl ketone warhead as falcipain-2 inhibitors” (Eur J Med Chem, 2011)
